This is an account of results in ChEMBL document CHEMBL1134525, “Novel N-(arylalkyl)indol-3-ylglyoxylylamides targeted as ligands of the benzodiazepine receptor: synthesis, biological evaluation, and molecular modeling analysis of the structure-activity relationships” (J Med Chem, 2001).

For experiment [1], the target named is T1, GABA-A receptor; anion channel (Bos taurus) (UniProt P10063+P08220+P20237+P08219+P10064+P22300). The experiment can be described thus: Inhibition of [3H]- flumazenil binding to benzodiazepine receptor in bovine brain membranes at a dose of 10 uM. In kind it is cell membranes. In a few lines:
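Bovine brain membranes were freeze-thawed, washed by suspension and centrifugation in 50 mM tris-citrate pH 7.4, then used for competition binding against [3H]flumazenil. Specific binding inhibition was first measured at a fixed 10 µM. […] Protein was measured by the Lowry method.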

In experiment [2] the target is GABA-A receptor; anion channel. The experiment can be described thus: Inhibition of [3H]- flumazenil binding to benzodiazepine receptor in bovine brain membranes. In kind it is cell membranes. In a few lines:
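Bovine brain membranes were freeze-thawed, washed by suspension and centrifugation in 50 mM tris-citrate pH 7.4, then used for competition binding against [3H]flumazenil. Specific binding inhibition was first measured at a fixed 10 µM. Protein was measured by the Lowry method.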

Experiment [3] has as its target GABA A receptor alpha-5/beta-3/gamma-2 (Rattus norvegicus, UniProt P18508+P19969+P63079). The experiment can be described thus: Inhibition of [3H]flumazenil binding to rat alpha-5-beta-3-gamma-2 GABA-A receptor subunits expressed in HEK293 cells. It is filed as cell-based. In a few lines:
(§1)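 Membranes came from HEK293 clonal lines expressing rat GABAA subtypes, grown in MEM/EBSS with 10% FCS, 2 mM glutamine and penicillin/streptomycin at 37 °C in 5% CO2. Membranes were homogenized and centrifuged (48 000 × g, 30 min, 4 °C) in 10 mM K-phosphate pH 7.4 and resuspended with 100 mM KCl. […] Nonspecific binding was defined with 10^-5 M diazepam. Results are the mean of three determinations.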

The target in experiment [4] is GABA-A receptor; alpha-1/beta-2/gamma-2 (Rattus norvegicus, UniProt P18508+P62813+P63138). The experiment can be described thus: Inhibition of [3H]flumazenil binding to rat alpha-1-beta-2-gamma-2 GABA-A receptor subunits expressed in HEK293 cells. In kind it is cell-based. An outline of the steps: as §1
Experiment [5] deals with GABA A receptor alpha-3/beta-2/gamma-2 (Rattus norvegicus, UniProt P18508+P20236+P63138). Put plainly: (§2) Inhibition of [3H]flumazenil binding to rat alpha-3-beta-2-gamma-2 GABA-A receptor subunits expressed in HEK293 cells. In kind it is cell-based. In a few lines: as §1
Experiment [6] has as its target T1, GABA-A receptor; anion channel (Bos taurus). The experiment can be described thus: Relative bindign to GABA-A receptor in the presence and absence of GABA (GABA shift), Ki(-GABA)/Ki(+GABA). In kind it is protein-complex assay. In a few lines:
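[3H]flumazenil displacement Ki was measured both with and without GABA, using exhaustively washed bovine brain membranes or HEK293 membranes expressing rat α1β2γ2, α3β2γ2 or α5β3γ2. GABA ratio = Ki(without GABA)/Ki(with GABA).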

The nature of experiment [7]: Ratio of Ki with out GABA and with GABA.
Experiment [8] concerns the target GABA A receptor alpha-3/beta-2/gamma-2 (Rattus norvegicus) (UniProt P18508+P20236+P63138). Described as §2. In kind it is cell-based. An outline of the steps: as §1
Experiment [9] concerns the target GABA A receptor alpha-5/beta-3/gamma-2 (Rattus norvegicus) (UniProt P18508+P19969+P63079). The conditions noted are these: HEK293, 10 uM.

pKi: −log10 of the molar value. Where “and” joins values, the source holds several entries; their conditions need not be identical. Identical values can stand only once.

Sequence of GABA-A receptor; alpha-1/beta-2/gamma-2 (P18508 whole entry): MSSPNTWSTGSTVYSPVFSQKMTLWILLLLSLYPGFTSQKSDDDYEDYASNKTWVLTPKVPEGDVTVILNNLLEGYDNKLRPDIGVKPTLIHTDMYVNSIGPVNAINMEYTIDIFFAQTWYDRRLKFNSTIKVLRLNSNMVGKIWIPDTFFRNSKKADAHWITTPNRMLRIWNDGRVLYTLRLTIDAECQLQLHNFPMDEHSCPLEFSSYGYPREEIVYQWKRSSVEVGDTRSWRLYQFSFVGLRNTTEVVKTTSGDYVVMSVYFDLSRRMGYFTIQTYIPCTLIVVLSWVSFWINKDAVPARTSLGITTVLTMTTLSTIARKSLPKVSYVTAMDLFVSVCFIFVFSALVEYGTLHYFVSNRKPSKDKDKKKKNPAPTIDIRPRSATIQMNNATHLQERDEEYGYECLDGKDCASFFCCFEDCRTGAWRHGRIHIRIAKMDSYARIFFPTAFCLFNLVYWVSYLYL
Sequence of GABA-A receptor; alpha-1/beta-2/gamma-2 (P62813 whole entry): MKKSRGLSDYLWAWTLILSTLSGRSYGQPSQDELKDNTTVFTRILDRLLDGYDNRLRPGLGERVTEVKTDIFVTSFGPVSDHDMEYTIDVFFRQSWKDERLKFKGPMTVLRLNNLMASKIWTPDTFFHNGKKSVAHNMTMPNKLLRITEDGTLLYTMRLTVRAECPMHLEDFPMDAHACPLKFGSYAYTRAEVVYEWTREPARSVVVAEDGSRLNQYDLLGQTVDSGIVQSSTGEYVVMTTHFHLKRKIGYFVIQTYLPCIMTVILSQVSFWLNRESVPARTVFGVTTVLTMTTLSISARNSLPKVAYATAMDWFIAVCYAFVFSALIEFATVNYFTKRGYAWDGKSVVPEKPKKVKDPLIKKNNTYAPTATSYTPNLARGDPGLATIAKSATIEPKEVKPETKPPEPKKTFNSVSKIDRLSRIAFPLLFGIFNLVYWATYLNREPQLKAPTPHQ
Sequence of GABA-A receptor; alpha-1/beta-2/gamma-2 (P63138 whole entry): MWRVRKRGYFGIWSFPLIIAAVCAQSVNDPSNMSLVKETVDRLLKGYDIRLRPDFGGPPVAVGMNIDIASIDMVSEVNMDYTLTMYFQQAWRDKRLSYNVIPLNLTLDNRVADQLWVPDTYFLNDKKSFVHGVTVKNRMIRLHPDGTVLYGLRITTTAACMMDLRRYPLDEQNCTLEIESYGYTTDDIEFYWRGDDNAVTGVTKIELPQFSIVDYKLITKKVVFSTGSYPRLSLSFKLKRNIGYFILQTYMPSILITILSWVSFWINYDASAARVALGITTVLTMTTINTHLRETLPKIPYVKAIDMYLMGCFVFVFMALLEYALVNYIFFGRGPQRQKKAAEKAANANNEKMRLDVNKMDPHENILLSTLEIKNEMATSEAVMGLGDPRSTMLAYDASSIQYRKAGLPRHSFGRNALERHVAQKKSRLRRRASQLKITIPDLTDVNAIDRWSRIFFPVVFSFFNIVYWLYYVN
Sequence of GABA A receptor alpha-3/beta-2/gamma-2 (P18508 whole entry): as the sequence (P18508 whole entry) above
Sequence of GABA A receptor alpha-3/beta-2/gamma-2 (P20236 whole entry): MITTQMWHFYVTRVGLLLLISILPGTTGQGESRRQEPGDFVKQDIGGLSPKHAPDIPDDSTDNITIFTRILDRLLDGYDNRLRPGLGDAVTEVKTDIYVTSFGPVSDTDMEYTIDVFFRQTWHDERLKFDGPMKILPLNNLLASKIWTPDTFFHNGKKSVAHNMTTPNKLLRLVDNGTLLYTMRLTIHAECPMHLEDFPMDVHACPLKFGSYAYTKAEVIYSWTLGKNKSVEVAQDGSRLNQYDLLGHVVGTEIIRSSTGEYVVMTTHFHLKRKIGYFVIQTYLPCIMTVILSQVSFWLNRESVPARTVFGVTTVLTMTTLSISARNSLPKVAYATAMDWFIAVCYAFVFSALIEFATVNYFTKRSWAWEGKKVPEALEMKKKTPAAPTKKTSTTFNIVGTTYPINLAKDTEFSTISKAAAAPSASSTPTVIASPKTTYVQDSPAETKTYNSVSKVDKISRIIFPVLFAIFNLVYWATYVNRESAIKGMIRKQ
Sequence of GABA A receptor alpha-3/beta-2/gamma-2 (P63138 whole entry): as the sequence (P63138 whole entry) above
Sequence of GABA A receptor alpha-5/beta-3/gamma-2 (P18508 whole entry): as the sequence (P18508 whole entry) above
Sequence of GABA A receptor alpha-5/beta-3/gamma-2 (P19969 whole entry): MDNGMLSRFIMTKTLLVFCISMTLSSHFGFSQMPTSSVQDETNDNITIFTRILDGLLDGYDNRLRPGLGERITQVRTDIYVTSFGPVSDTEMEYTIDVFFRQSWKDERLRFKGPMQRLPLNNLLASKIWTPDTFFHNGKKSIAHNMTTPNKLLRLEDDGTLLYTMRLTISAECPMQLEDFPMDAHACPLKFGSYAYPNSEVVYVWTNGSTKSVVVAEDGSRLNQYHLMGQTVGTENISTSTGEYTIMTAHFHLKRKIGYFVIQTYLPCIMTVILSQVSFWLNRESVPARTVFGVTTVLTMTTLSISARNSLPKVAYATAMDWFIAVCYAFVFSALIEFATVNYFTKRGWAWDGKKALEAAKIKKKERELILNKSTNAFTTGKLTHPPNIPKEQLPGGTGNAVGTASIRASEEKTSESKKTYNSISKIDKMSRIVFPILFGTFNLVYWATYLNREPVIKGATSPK
Sequence of GABA A receptor alpha-5/beta-3/gamma-2 (P63079 whole entry): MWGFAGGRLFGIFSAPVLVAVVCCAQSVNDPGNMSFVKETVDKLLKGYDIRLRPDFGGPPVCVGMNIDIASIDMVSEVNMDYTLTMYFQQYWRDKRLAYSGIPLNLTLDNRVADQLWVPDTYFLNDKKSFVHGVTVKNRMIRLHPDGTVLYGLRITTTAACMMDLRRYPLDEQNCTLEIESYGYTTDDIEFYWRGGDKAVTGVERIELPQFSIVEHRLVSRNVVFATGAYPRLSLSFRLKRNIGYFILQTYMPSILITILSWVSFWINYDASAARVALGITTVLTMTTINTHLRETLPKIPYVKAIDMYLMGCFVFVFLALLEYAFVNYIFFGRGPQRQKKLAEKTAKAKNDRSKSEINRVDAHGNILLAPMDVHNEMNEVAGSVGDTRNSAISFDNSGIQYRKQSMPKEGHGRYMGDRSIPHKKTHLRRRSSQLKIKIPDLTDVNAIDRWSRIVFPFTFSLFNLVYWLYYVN

In experiment [1], `COc1ccc(NNC(=O)C(=O)c2c[nH]c3ccc([N+](=O)[O-])cc23)cc1` yielded an inhibition of under 80%.
The same measure, in the same setting: the result for `COc1ccc2[nH]cc(C(=O)C(=O)NNc3ccc([N+](=O)[O-])cc3)c2c1` reads under 80%.
Still for that read-out and setting: to `CCOC(=O)C(NC(=O)C(=O)c1c[nH]c2ccc([N+](=O)[O-])cc12)c1ccccc1` (racemic) belongs under 80%; to `COc1ccc(NNC(=O)C(=O)c2c[nH]c3ccc(OC)cc23)cc1`, under 80%.
In experiment [2], `COc1ccc(C(C)NC(=O)C(=O)c2c[nH]c3ccc([N+](=O)[O-])cc23)cc1OC` (racemic) showed a negative-log Ki (pKi) of 7.26.
Regarding `COc1ccc(C(C)NC(=O)C(=O)c2c[nH]c3ccccc23)cc1` (racemic), the pKi in [2] is 5.93. This pKi is 1.33 log units lower than that of the molecule before.
As for `Cc1ccc([C@H](C)NC(=O)C(=O)c2c[nH]c3ccc(Cl)cc23)cc1`, the inhibition in [1] was under 80%.
As for `C[C@@H](NC(=O)C(=O)c1c[nH]c2ccc([N+](=O)[O-])cc12)c1ccc([N+](=O)[O-])cc1`, the pKi in experiment [2] was 7.11.
Consider `COc1ccc(CNC(=O)C(=O)c2c[nH]c3ccc(OC)cc23)cc1`, for which the pKi in [2] is 6.31.
On the same count and under the same terms, to `O=C(NCc1ccc([N+](=O)[O-])cc1)C(=O)c1c[nH]c2ccc(Cl)cc12` belongs 5.86.
The molecule `O=C(NC(CO)c1ccccc1)C(=O)c1c[nH]c2ccccc12` (racemic) had an inhibition in [1] of under 80%.
In experiment [1], `O=C(N[C@H]1CCc2ccccc21)C(=O)c1c[nH]c2ccc(Cl)cc12` gave an inhibition of under 80%.
Same read-out and setting: to `O=C(NC1Cc2ccccc2C1)C(=O)c1c[nH]c2ccc([N+](=O)[O-])cc12` belongs under 80%; to `O=C(NCc1ccc(Cl)cc1)C(=O)c1c[nH]c2ccc([N+](=O)[O-])cc12`, under 80%; to `C[C@H](NC(=O)C(=O)c1c[nH]c2ccc(Cl)cc12)c1ccc([N+](=O)[O-])cc1`, under 80%.
With `O=C(N[C@@H]1CCc2ccccc21)C(=O)c1c[nH]c2ccc([N+](=O)[O-])cc12`, the negative-log Ki (pKi) was 7.55 in experiment [2], 7.02 in [3], 8.05 in [4] and 5.71 in experiment [5]. Also, the Ratio in [6] is 1.13; in experiment [7], 1.12 and 0.98.
With `O=C(NNc1ccc([N+](=O)[O-])cc1)C(=O)c1c[nH]c2ccccc12`, the pKi is 7.37 in experiment [3], 7.60 in [4] and 7.40 in [5]. Moreover, the Ratio in experiment [7] is 0.96 and 0.98 and 0.8.
With `O=C(NNc1ccc([N+](=O)[O-])cc1)C(=O)c1c[nH]c2ccc(Cl)cc12`, the inhibition in [1] was under 80%.
With `Cc1ccc([C@@H](C)NC(=O)C(=O)c2c[nH]c3ccc([N+](=O)[O-])cc23)cc1`, in experiment [2], the pKi was 7.47.
The molecule `O=C(NC1Cc2ccccc2C1)C(=O)c1c[nH]c2ccccc12` returned an inhibition in experiment [1] of under 80%.
On the same count and under the same terms, the result for `C[C@H](NC(=O)C(=O)c1c[nH]c2ccccc12)c1ccccc1` reads under 80%.
As to `C[C@H](NC(=O)C(=O)c1c[nH]c2ccc(Cl)cc12)c1ccccc1`, in experiment [2], the negative-log Ki (pKi) was 7.00.
For `C[C@H](NC(=O)C(=O)c1c[nH]c2ccccc12)c1ccc([N+](=O)[O-])cc1`, the inhibition in experiment [1] is under 80%.
Same read-out and setting: the result for `O=C(N[C@H]1CCc2ccccc21)C(=O)c1c[nH]c2ccccc12` reads under 80%.
With `C[C@@H](NC(=O)C(=O)c1c[nH]c2ccc([N+](=O)[O-])cc12)c1ccccc1`, the pKi in experiment [2] was 7.77; in experiment [3], 6.62; in experiment [4], 7.85; in experiment [5], 6.55.
As for `COc1ccc(CNC(=O)C(=O)c2c[nH]c3ccc([N+](=O)[O-])cc23)cc1`, the figures for the pKi in experiment [3], in experiment [4] and in [5] were 6.90, 7.38 and 6.86, respectively. In [7], the Ratio was 1.11 and 0.96 and 0.9.
In turn, `Cc1ccc([C@@H](C)NC(=O)C(=O)c2c[nH]c3ccccc23)cc1` showed a negative-log Ki (pKi) in [2] of 5.94.
In [1], `CCOC(=O)C(NC(=O)C(=O)c1c[nH]c2ccccc12)c1ccccc1` (racemic) registered an inhibition of under 80%.
On to `O=C(N[C@@H]1CCc2ccccc21)C(=O)c1c[nH]c2ccccc12`, for which the negative-log Ki (pKi) in experiment [2] is 6.17; in experiment [3], 5.67; in experiment [4], 6.65. In addition, the inhibition in [8] was found to be 28%.
As to `C[C@@H](NC(=O)C(=O)c1c[nH]c2ccccc12)c1ccc([N+](=O)[O-])cc1`, in experiment [1], the inhibition was under 80%.
With `C[C@H](NC(=O)C(=O)c1c[nH]c2ccc([N+](=O)[O-])cc12)c1ccccc1`, the inhibition in [1] was under 80%.
For the molecule `O=C(NCc1ccc([N+](=O)[O-])cc1)C(=O)c1c[nH]c2ccccc12`, the negative logarithm of the Ki (pKi) in [2] was 7.68; in experiment [3], 7.24; in experiment [4], 7.80; in experiment [5], 5.80. The Ratio in [7] is 0.9 and 0.91 and 0.73.
With `CCOC(=O)[C@@H](C)NC(=O)C(=O)c1c[nH]c2ccc([N+](=O)[O-])cc12`, the negative-log Ki (pKi) in [2] was 7.35.
On the same count and under the same terms, the result for `O=C(NCc1ccc([N+](=O)[O-])cc1)C(=O)c1c[nH]c2ccc([N+](=O)[O-])cc12` reads 6.21.
In [1], `C[C@H](NC(=O)C(=O)c1c[nH]c2ccc([N+](=O)[O-])cc12)c1ccc([N+](=O)[O-])cc1` showed an inhibition of under 80%.
Same read-out and setting: the result for `O=C(C(=O)N1Cc2ccccc2C1)c1c[nH]c2ccc([N+](=O)[O-])cc12` reads under 80%.
For `O=C(N[C@@H]1CCc2ccccc21)C(=O)c1c[nH]c2ccc(Cl)cc12`, the pKi in experiment [2] was 7.10.
Consider `COc1ccc(C(C)NC(=O)C(=O)c2c[nH]c3ccc(Cl)cc23)cc1` (racemic), for which the negative logarithm of the Ki (pKi) in experiment [2] was 6.99. The pKi values of the last two molecules are within 0.2 log units of each other.
In the case of `O=C(C(=O)N1Cc2ccccc2C1)c1c[nH]c2ccc(Cl)cc12`, the inhibition in experiment [1] is under 80%.
In the case of `C[C@@H](NC(=O)C(=O)c1c[nH]c2ccccc12)c1ccccc1`, the negative-log Ki (pKi) in [2] was 5.88; in experiment [3] it was 5.26; in experiment [4], 5.94. Also, in experiment [8], the inhibition was determined as 5%.
Turning to `N#CC(NC(=O)C(=O)c1c[nH]c2ccccc12)c1ccccc1` (racemic), the inhibition in experiment [1] is under 80%.
Molecule `COc1ccc(C(C)NC(=O)C(=O)c2c[nH]c3ccccc23)cc1OC` (racemic) gave a pKi in experiment [2] of 6.07.
In experiment [1], `Cc1ccc([C@H](C)NC(=O)C(=O)c2c[nH]c3ccc([N+](=O)[O-])cc23)cc1` registered an inhibition of under 80%.
On the same count and under the same terms, the result for `O=C(NC1Cc2ccccc2C1)C(=O)c1c[nH]c2ccc(Cl)cc12` reads under 80%.
Turning to `N#CC(NC(=O)C(=O)c1c[nH]c2ccc([N+](=O)[O-])cc12)c1ccccc1` (racemic), the pKi in experiment [2] was 6.62.
Molecule `O=C(NNc1ccc([N+](=O)[O-])cc1)C(=O)c1c[nH]c2ccc([N+](=O)[O-])cc12` showed an inhibition in experiment [1] of under 80%.
On the same count and under the same terms, the result for `C[C@@H](NC(=O)C(=O)c1c[nH]c2ccc(Cl)cc12)c1ccccc1` reads under 80%.
In the case of `COc1ccc(C(C)NC(=O)C(=O)c2c[nH]c3ccc(Cl)cc23)cc1OC` (racemic), the negative logarithm of the Ki (pKi) in [2] was 6.82.
Regarding `Cc1ccc(-c2nc3ccc(C)cn3c2CC(=O)N(C)C)cc1`, the inhibition in experiment [9] was found to be 35%.
In the case of `COc1ccc2[nH]cc(C(=O)C(=O)NCc3ccc(Cl)cc3)c2c1`, the inhibition in experiment [1] was under 80%.
`COc1ccc(C(C)NC(=O)C(=O)c2c[nH]c3ccc([N+](=O)[O-])cc23)cc1` (racemic) showed a negative-log Ki (pKi) in experiment [2] of 6.95.
On the same count and under the same terms, to `C[C@@H](NC(=O)C(=O)c1c[nH]c2ccc(Cl)cc12)c1ccc([N+](=O)[O-])cc1` belongs 6.16.
Molecule `Cc1ccc([C@H](C)NC(=O)C(=O)c2c[nH]c3ccccc23)cc1` returned an inhibition in [1] of under 80%.
`O=C(NC(CO)c1ccccc1)C(=O)c1c[nH]c2ccc([N+](=O)[O-])cc12` (racemic) registered an inhibition in experiment [1] of under 80%.
Turning to `O=C(N[C@H]1CCc2ccccc21)C(=O)c1c[nH]c2ccc([N+](=O)[O-])cc12`, the inhibition in experiment [1] was under 80%.
In turn, `Cc1ccc([C@@H](C)NC(=O)C(=O)c2c[nH]c3ccc(Cl)cc23)cc1` showed a pKi in experiment [2] of 6.98.
In turn, `O=C(NCc1ccc(Cl)cc1)C(=O)c1c[nH]c2ccc(Cl)cc12` showed an inhibition in [1] of under 80%.
Molecule `CCOC(=O)[C@H](C)NC(=O)C(=O)c1c[nH]c2ccc([N+](=O)[O-])cc12` gave a negative logarithm of the Ki (pKi) in experiment [2] of 5.71.
Still for that read-out and setting: to `CCOC(=O)CNC(=O)C(=O)c1c[nH]c2ccc([N+](=O)[O-])cc12` belongs 5.57.
For `COc1ccc(NNC(=O)C(=O)c2c[nH]c3ccc(Cl)cc23)cc1`, in experiment [1], the inhibition was under 80%.
